Results reported in the M2OR odorant receptor database.

Legend:
Conditions in all cases: stereoisomer not certain
O52I2 I74L = test system: O52I2 I74L
In short: (§1)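 Assay methods differ from source to source, frequently being transient luciferase assays in mammalian cell lines. For each receptor–molecule pair, the label responsive (active) applies when the original authors judged the measured signal statistically different from baseline, and non-responsive (inactive) applies otherwise.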

O52J3 T77A V128I Q141L = test system: O52J3 T77A V128I Q141L
In short: as §1

O52K1 A119T A149T = test system: O52K1 A119T A149T
In short: as §1

O52K1 Q52R = test system: O52K1 Q52R
In short: as §1

O52L1 = test system: O52L1
In short: as §1

O52M1 S305R = test system: O52M1 S305R
In short: as §1

O52N1 R167C F247I = test system: O52N1 R167C F247I
In short: as §1

O52N2 S249A H264R = test system: O52N2 S249A H264R
In short: as §1

O52W1 H239R L254Q = test system: O52W1 H239R L254Q
In short: as §1

O56A3 = test system: O56A3
In short: as §1

Measured: odorant receptor agonist call

O52K1 Q52R, sequence (as listed by the source, stated change not applied): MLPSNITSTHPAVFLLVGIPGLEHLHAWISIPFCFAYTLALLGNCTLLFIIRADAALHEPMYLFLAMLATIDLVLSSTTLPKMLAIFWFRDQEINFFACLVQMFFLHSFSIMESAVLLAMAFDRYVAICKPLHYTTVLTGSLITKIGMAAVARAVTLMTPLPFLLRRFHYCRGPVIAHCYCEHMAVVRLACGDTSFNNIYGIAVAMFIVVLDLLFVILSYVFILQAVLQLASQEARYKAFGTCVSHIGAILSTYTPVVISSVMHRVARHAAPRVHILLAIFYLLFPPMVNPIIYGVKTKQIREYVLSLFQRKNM
O52L1, sequence (as listed by the source): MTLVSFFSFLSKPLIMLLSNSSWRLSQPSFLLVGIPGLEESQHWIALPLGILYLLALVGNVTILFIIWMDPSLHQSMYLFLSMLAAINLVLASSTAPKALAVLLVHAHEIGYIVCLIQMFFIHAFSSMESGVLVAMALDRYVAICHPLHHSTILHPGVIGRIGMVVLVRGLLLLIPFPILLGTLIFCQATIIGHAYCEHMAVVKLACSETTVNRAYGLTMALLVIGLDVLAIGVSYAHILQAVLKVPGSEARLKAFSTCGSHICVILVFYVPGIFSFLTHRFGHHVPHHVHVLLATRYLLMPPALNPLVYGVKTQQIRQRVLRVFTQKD
O56A3, sequence (as listed by the source): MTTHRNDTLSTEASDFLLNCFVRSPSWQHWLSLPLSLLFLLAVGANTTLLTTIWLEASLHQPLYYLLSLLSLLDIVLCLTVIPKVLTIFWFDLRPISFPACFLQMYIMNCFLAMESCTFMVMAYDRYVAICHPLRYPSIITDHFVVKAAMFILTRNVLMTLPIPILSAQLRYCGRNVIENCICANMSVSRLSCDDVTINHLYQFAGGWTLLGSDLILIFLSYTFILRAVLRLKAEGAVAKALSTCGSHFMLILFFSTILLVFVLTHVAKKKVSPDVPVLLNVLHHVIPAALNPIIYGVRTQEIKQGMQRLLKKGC
O52M1 S305R, sequence (as listed by the source, stated change not applied): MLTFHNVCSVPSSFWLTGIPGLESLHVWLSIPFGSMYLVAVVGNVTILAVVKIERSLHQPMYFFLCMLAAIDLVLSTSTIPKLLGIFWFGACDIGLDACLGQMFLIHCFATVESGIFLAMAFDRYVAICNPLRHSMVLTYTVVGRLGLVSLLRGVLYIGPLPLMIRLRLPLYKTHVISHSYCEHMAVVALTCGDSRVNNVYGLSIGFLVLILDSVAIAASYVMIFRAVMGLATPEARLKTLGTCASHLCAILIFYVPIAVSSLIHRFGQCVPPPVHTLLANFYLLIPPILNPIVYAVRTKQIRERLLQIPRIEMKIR
O52I2 I74L, sequence (as listed by the source, stated change not applied): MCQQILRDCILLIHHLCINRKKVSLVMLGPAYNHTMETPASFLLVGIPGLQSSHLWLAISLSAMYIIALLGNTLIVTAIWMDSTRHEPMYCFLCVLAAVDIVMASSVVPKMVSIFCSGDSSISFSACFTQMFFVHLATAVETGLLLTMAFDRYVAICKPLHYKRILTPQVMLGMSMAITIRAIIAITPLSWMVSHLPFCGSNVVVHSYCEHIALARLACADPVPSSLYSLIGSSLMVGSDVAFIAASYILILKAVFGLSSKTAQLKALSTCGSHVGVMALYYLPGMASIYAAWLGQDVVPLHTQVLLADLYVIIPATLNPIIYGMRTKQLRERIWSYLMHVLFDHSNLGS

C=CCOC(=O)Cc1ccccc1
inactive: all assays above
